# Measured values from ChEMBL document CHEMBL1143719, “Design, synthesis, and anticonvulsant activity of some sulfamides” (Bioorg Med Chem, 2007).
# Calls of active or inactive are those of the source. The calls are words filed in the database; no cut-off is given here.
# What was measured:
# Mus musculus [1] = test: Anticonvulsant activity in Albino mouse at 100 mg/kg, ip after 4 hrs by MES assay; assay type: functional, organism-based; set-up: dose 100 mg/kg
# Summary of the method: (§1)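 Mice given compound ip at 30, 100 and 300 mg/kg in 30% polyethylene glycol 400 and 10% water, 0.01 mL/g body weight. Three animals per dose. Maximal electroshock (MES) or pentylenetetrazol (PTZ) seizure tests were run 0.5 and 4 h after dosing, and animals protected were counted.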
# Mus musculus [2] = test: Anticonvulsant activity in Albino mouse at 300 mg/kg, ip after 4 hrs by PTZ assay; assay type: functional, organism-based; set-up: dose 300 mg/kg; summary of the method: as §1
# Mus musculus [3] = test: Neurotoxicity in Albino mouse at 30 mg/kg, ip after 4 hrs by RotoRod test; assay type: toxicity, organism-based; set-up: dose 30 mg/kg, route intraperitoneal; details: in vivo
# Summary of the method: (§2)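 RotoRod neurotoxicity screen in mice dosed ip at 30, 100 and 300 mg/kg, in vehicle of 30% PEG 400 and 10% water (0.01 mL/g). Three animals per dose, tested 0.5 and 4 h after administration. Affected animals were scored per group.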
# Mus musculus [4] = test: Anticonvulsant activity in Albino mouse at 100 mg/kg, ip after 4 hrs by PTZ assay; assay type: functional, organism-based; set-up: dose 100 mg/kg; summary of the method: as §1
# Mus musculus [5] = test: Neurotoxicity in Albino mouse at 30 mg/kg, ip after 0.5 hrs by RotoRod test; assay type: toxicity, organism-based; set-up: dose 30 mg/kg, route intraperitoneal; details: in vivo; summary of the method: as §2
# Mus musculus [6] = test: Anticonvulsant activity in Albino mouse at 30 mg/kg, ip after 0.5 hrs by PTZ assay; assay type: functional, organism-based; set-up: dose 30 mg/kg; summary of the method: as §1
# Mus musculus [7] = test: Neurotoxicity in Albino mouse at 100 mg/kg, ip after 4 hrs by RotoRod test; assay type: toxicity, organism-based; set-up: dose 100 mg/kg, route intraperitoneal; details: in vivo; summary of the method: as §2
# Mus musculus [8] = test: Neurotoxicity in Albino mouse at 300 mg/kg, ip after 0.5 hrs by RotoRod test; assay type: toxicity, organism-based; set-up: dose 300 mg/kg, route intraperitoneal; details: in vivo; summary of the method: as §2
# Mus musculus [9] = test: Neurotoxicity in Albino mouse at 100 mg/kg, ip after 0.5 hrs by RotoRod test; assay type: toxicity, organism-based; set-up: dose 100 mg/kg, route intraperitoneal; details: in vivo; summary of the method: as §2
# Mus musculus [10] = test: Anticonvulsant activity in Albino mouse at 30 mg/kg, ip after 4 hrs by PTZ assay; assay type: functional, organism-based; set-up: dose 30 mg/kg; summary of the method: as §1
# Mus musculus [11] = test: Anticonvulsant activity in Albino mouse at 30 mg/kg, ip after 0.5 hrs by MES assay; assay type: functional, organism-based; set-up: dose 30 mg/kg; summary of the method: as §1
# Mus musculus [12] = test: Neurotoxicity in Albino mouse at 300 mg/kg, ip after 4 hrs by RotoRod test; assay type: toxicity, organism-based; set-up: dose 300 mg/kg, route intraperitoneal; details: in vivo; summary of the method: as §2
# Mus musculus [13] = test: Anticonvulsant activity in Albino mouse at 300 mg/kg, ip after 0.5 hrs by PTZ assay; assay type: functional, organism-based; set-up: dose 300 mg/kg; summary of the method: as §1
# Mus musculus [14] = test: Anticonvulsant activity in Albino mouse at 100 mg/kg, ip after 0.5 hrs by PTZ assay; assay type: functional, organism-based; set-up: dose 100 mg/kg; summary of the method: as §1
# Mus musculus [15] = test: Anticonvulsant activity in Albino mouse at 100 mg/kg, ip after 0.5 hrs by MES assay; assay type: functional, organism-based; set-up: dose 100 mg/kg; summary of the method: as §1
# Mus musculus [16] = test: Anticonvulsant activity in Albino mouse at 30 mg/kg, ip after 4 hrs by MES assay; assay type: functional, organism-based; set-up: dose 30 mg/kg; summary of the method: as §1
# Mus musculus [17] = test: Anticonvulsant activity in Albino mouse at 300 mg/kg, ip after 4 hrs by MES assay; assay type: functional, organism-based; set-up: dose 300 mg/kg; summary of the method: as §1
# Mus musculus [18] = test: Anticonvulsant activity in Albino mouse at 300 mg/kg, ip after 0.5 hrs by MES assay; assay type: functional, organism-based; set-up: dose 300 mg/kg; summary of the method: as §1
# Mus musculus [19] = test: Anticonvulsant activity in intraperitoneally dosed Albino mouse by MES assay; assay type: functional; details: ip
# Mus musculus [20] = test: Anticonvulsant activity in intraperitoneally dosed Albino mouse at 1613 umol/kg by PTZ assay; assay type: functional, organism-based
# Summary of the method: (§3)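 Phase II PTZ test in albino mice dosed ip (30% PEG 400 and 10% water), at the predetermined time of peak effect, in groups of six animals.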
# Mus musculus [21] = test: Neurotoxic time of peak effect in intraperitoneally dosed Albino mouse by RotoRod test; assay type: ADME, organism-based; details: in vivo, ip
# Summary of the method: (§4)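 Median neurotoxic dose in albino mice given compound ip in 30% PEG 400 and 10% water, at the time of peak effect. Six animals per dose were tested on RotoRod and the percentage showing minimal neurotoxicity was recorded. Where TD50 could not be completed, the highest dose tested is reported.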
# Mus musculus [22] = test: Anticonvulsant activity assessed as time of peak effect in intraperitoneally dosed Albino mouse by MES assay; assay type: functional
# Summary of the method: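 Phase II quantification in albino mice (ip; 30% PEG 400 and 10% water vehicle). Time of peak effect was determined first. Groups of six mice then received different doses at that time. MES ED50 is the dose protecting 50% of animals, in µmol/kg.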
# [23] = (§5) Neurotoxicity in intraperitoneally dosed Albino mouse by RotoRod test; assay type: toxicity, organism-based; details: Albino, in vivo, ip; summary of the method: as §4
# Mus musculus [24] = organism: Mus musculus; test: Protective index, ratio of TD50 against Albino mouse to ED50 for Albino mouse; assay type: functional
# Mus musculus [25] = test: as §5; assay type: toxicity, organism-based; details: in vivo, ip; summary of the method: as §4
# Mus musculus [26] = test: Neurotoxicity in intraperitoneally dosed Albino mouse at 481 umol/kg by RotoRod test; assay type: toxicity, organism-based; details: in vivo, ip; summary of the method: as §4
# Mus musculus [27] = test: Anticonvulsant activity in intraperitoneally dosed Albino mouse at 481 umol/kg by PTZ assay; assay type: functional, organism-based; summary of the method: as §3
SMILES,Activity (Mus musculus [1]),Activity (Mus musculus [2]),Activity (Mus musculus [3]),Activity (Mus musculus [4]),Activity (Mus musculus [5]),Activity (Mus musculus [6]),Activity (Mus musculus [7]),Activity (Mus musculus [8]),Activity (Mus musculus [9]),Activity (Mus musculus [10]),Activity (Mus musculus [11]),Activity (Mus musculus [12]),Activity (Mus musculus [13]),Activity (Mus musculus [14]),Activity (Mus musculus [15]),Activity (Mus musculus [16]),Activity (Mus musculus [17]),Activity (Mus musculus [18]),other results
CCCCN(CCCC)S(=O)(=O)NC(=O)OC(C)(C)C,inactive,inactive,Non-toxic,inactive,Non-toxic,inactive,Non-toxic,Non-toxic,Non-toxic,inactive,inactive,Non-toxic,inactive,inactive,–,–,–,–,–
CCCN(CCC)S(=O)(=O)NC(=O)OC(C)(C)C,inactive,inactive,Non-toxic,inactive,Non-toxic,inactive,Non-toxic,Non-toxic,Non-toxic,inactive,inactive,Non-toxic,inactive,inactive,inactive,inactive,inactive,–,–
O=S(=O)(N1CCOCC1)N1CCOCC1,inactive,–,Non-toxic,inactive,Non-toxic,inactive,Non-toxic,–,Non-toxic,inactive,inactive,–,–,inactive,inactive,inactive,–,–,–
O=S(=O)(NC1CC1)NC1CC1,inactive,inactive,Non-toxic,inactive,Non-toxic,inactive,Non-toxic,Non-toxic,Non-toxic,inactive,inactive,Non-toxic,inactive,inactive,inactive,inactive,inactive,inactive,–
CCCCN(CCCC)S(=O)(=O)N(CCCC)CCCC,inactive,inactive,Non-toxic,inactive,Non-toxic,inactive,Non-toxic,Non-toxic,Non-toxic,–,inactive,Non-toxic,inactive,inactive,inactive,inactive,inactive,inactive,–
NS(=O)(=O)NCc1ccccc1,–,inactive,Non-toxic,inactive,Non-toxic,inactive,Non-toxic,Non-toxic,Non-toxic,inactive,–,Non-toxic,inactive,inactive,Active,–,Active,Active,ED50 (Mus musculus [19]): 239 µmol/kg; Activity (Mus musculus [20]): inactive; Activity (Mus musculus [21]): 0.5 h; Activity (Mus musculus [22]): 0.5 h; TD50 [23]: 1420 µmol/kg; PI (Mus musculus [24]): 5.9
CCCCN(CCCC)S(N)(=O)=O,inactive,–,Non-toxic,inactive,Non-toxic,inactive,Non-toxic,Toxic,Non-toxic,inactive,inactive,Toxic,–,–,–,inactive,–,–,–
CCCN(CCC)S(N)(=O)=O,–,–,Toxic,–,Toxic,inactive,Toxic,–,Toxic,inactive,inactive,–,–,–,–,inactive,–,–,–
CCCCNS(=O)(=O)NC(=O)OC(C)(C)C,–,inactive,Non-toxic,inactive,Non-toxic,inactive,Non-toxic,Non-toxic,Non-toxic,inactive,–,Non-toxic,inactive,inactive,Active,inactive,–,Active,–
CC(C)(C)OC(=O)NS(=O)(=O)NCc1ccccc1,inactive,inactive,Non-toxic,inactive,Non-toxic,inactive,Non-toxic,Non-toxic,Non-toxic,inactive,inactive,Non-toxic,inactive,inactive,inactive,inactive,inactive,inactive,–
CCCNS(=O)(=O)NCCC,inactive,inactive,Non-toxic,inactive,Non-toxic,inactive,Non-toxic,–,Non-toxic,–,inactive,Non-toxic,Active,–,inactive,inactive,inactive,Active,–
CCCN(CCC)S(=O)(=O)N(CCC)CCC,inactive,inactive,Non-toxic,inactive,Non-toxic,inactive,Non-toxic,Non-toxic,Non-toxic,inactive,inactive,Non-toxic,inactive,inactive,inactive,inactive,inactive,inactive,–
CCCCNS(=O)(=O)NCCCC [BUTYL(BUTYLSULFAMOYL)AMINE],inactive,–,Non-toxic,inactive,Non-toxic,inactive,Non-toxic,–,Non-toxic,inactive,–,–,–,inactive,–,inactive,–,–,Activity (Mus musculus [22]): 2 h; TD50 [23]: > 481 µmol/kg; Activity (Mus musculus [25]): 0%; Activity (Mus musculus [26]): 0%; PI (Mus musculus [24]): >1.6; Activity (Mus musculus [27]): inactive
CCCCNS(N)(=O)=O,–,–,Non-toxic,inactive,Non-toxic,inactive,Non-toxic,Toxic,–,inactive,inactive,–,–,inactive,inactive,–,–,–,–
